Results taken from ChEMBL document CHEMBL5329167, “Design, synthesis and evaluation of halogenated phenazine antibacterial prodrugs targeting nitroreductase enzymes for activation” (RSC Med Chem, 2023).
Values after ≈ are worked out from the molar mass of the structure shown. Active and inactive are the calls of the source. The rule behind the calls is not given here.

Legend:
Staphylococcus aureus [1] = test: Antibacterial activity against methicillin-resistant Staphylococcus aureus 1707 assessed as bacterial growth inhibition incubated for 16 hrs by CLSI based broth microdilution method; assay type: functional
Summary of the method: (§1)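 Broth microdilution per CLSI in LB, eleven two-fold serial dilutions spanning 0.10 to 100 µM. Inoculum ~10⁵ cells/well from fresh log-phase culture (OD₆₀₀ 0.6–0.8). MIC taken as lowest concentration preventing growth after 16 h at 37 °C, read by OD₆₀₀ turbidity. DMSO vehicle control, top 0.5% v/v. At least three independent experiments.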

Staphylococcus aureus [2] = test: Antibacterial activity against Staphylococcus aureus clinical isolate 147 assessed as bacterial growth inhibition incubated for 16 hrs by CLSI based broth microdilution method; assay type: functional
Staphylococcus aureus [3] = test: Antibacterial activity against Staphylococcus aureus clinical isolate 138 assessed as bacterial growth inhibition incubated for 16 hrs by CLSI based broth microdilution method; assay type: functional
Staphylococcus aureus [4] = test: Antibacterial activity against Staphylococcus aureus clinical isolate 156 assessed as bacterial growth inhibition incubated for 16 hrs by CLSI based broth microdilution method; assay type: functional
Staphylococcus aureus [5] = test: Antibacterial activity against methicillin-resistant Staphylococcus aureus 1707 assessed as zone of inhibition at 10 mM incubated for 16 hrs by agar diffusion assay; assay type: functional
Summary of the method: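 Modified Kirby-Bauer disk diffusion. 100 µL MRSA 1707 inoculum (OD₆₀₀ 0.7, ~10⁸ CFU) spread on LB agar and left 30 min. 10 µL of 10 mM DMSO compound solution then pipetted onto the plate. Incubation 16 h at 37 °C; zone of inhibition area (cm²) measured. Three independent experiments.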

Enterococcus faecalis = test: Antibacterial activity against Enterococcus faecalis OG1RF assessed as bacterial growth inhibition incubated for 16 hrs by CLSI based broth microdilution method; assay type: functional
Summary of the method: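 Broth microdilution per CLSI in brain-heart infusion: eleven 2-fold dilutions spanning 0.10–100 µM, with DMSO vehicle/negative control topping at 0.5% v/v. Inoculum ~10⁵ cells/well from log-phase culture (OD₆₀₀ 0.6–0.8). 37 °C, 16 h. MIC is the lowest concentration preventing growth, read as OD₆₀₀ turbidity. At least three independent experiments.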

Enterococcus = test: Antibacterial activity against vancomycin-resistant Enterococcus 700221 assessed as bacterial growth inhibition incubated for 16 hrs by CLSI based broth microdilution method; assay type: functional
Summary of the method: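 Growth scored by OD₆₀₀ turbidity after 16 h at 37 °C; MIC is the lowest concentration preventing growth. DMSO vehicle control up to 0.5% v/v. Three or more independent experiments.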

[6] = Cytotoxicity against HEK293 cells incubated for 48 hrs by MTT assay; assay type: toxicity, cell-based; settings: human
Summary of the method: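 HEK-293 cells (10⁴/well) in DMEM with 10% FBS, penicillin/streptomycin, settled overnight at 37 °C, 5% CO₂. Medium replaced with compound at 0.10–100 µM (2-fold steps); DMSO as negative control. After 48 h at 37 °C, MTT (5 mg/mL stock) added for 3 h. Formazan dissolved in DMSO, OD read at 570 nm. Eight replicates per treatment.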

[7] = test system: Staphylococcus epidermidis; test: Antibacterial activity against Staphylococcus epidermidis 12228 assessed as bacterial growth inhibition incubated for 16 hrs by CLSI based broth microdilution method; assay type: functional
Summary of the method: (§2)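 CLSI broth microdilution in LB: eleven 2-fold serial dilutions, 0.10–100 µM. DMSO vehicle/negative control diluted from 0.5% v/v. Wells seeded with ~10⁵ cells from log-phase culture (OD₆₀₀ 0.6–0.8), held 16 h at 37 °C. MIC taken as the lowest concentration preventing growth by OD₆₀₀ turbidity. Minimum three independent experiments.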

Staphylococcus aureus [8] = test: Antibacterial activity against methicillin-resistant Staphylococcus aureus BAA-1707 assessed as bacterial growth inhibition incubated for 16 hrs by CLSI based broth microdilution method; assay type: functional; summary of the method: as §1
[9] = test system: Staphylococcus epidermidis; test: Antibacterial activity against Staphylococcus epidermidis clinical isolate CL-1 assessed as bacterial growth inhibition incubated for 16 hrs by CLSI based broth microdilution method; assay type: functional
Streptococcus pneumoniae = test: Antibacterial activity against Streptococcus pneumoniae 6303 assessed as bacterial growth inhibition incubated for 16 hrs by CLSI based broth microdilution method; assay type: functional; summary of the method: as §2
[10] = Hemolytic activity against red blood cells (unknown origin) at 200 uM; assay type: toxicity, cell-based, Erythrocyte; settings: read-out: Activity
Staphylococcus aureus [11] = test: Antibacterial activity against methicillin-resistant Staphylococcus aureus BAA-44 assessed as bacterial growth inhibition incubated for 16 hrs by CLSI based broth microdilution method; assay type: functional; summary of the method: as §1
[12] = Lipophilicity, LogP of compound in octanol-water mixture incubated for 1 hr by UV-vis spectroscopy; assay type: physicochemical
Summary of the method: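 Shake-flask partition: compound in octanol (1% v/v DMSO) mixed with equal volume water, stirred vigorously, left 1 h at room temperature to separate. Octanol-phase concentration measured by UV-Vis at 370 or 380 nm against a serial-dilution standard curve. Water concentration obtained by mass balance; LogP = log10(Coct/Cw). Acetophenone as positive control. Three independent experiments.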

Staphylococcus aureus [13] = test: Antibacterial activity against methicillin-resistant Staphylococcus aureus clinical isolate 1 assessed as bacterial growth inhibition incubated for 16 hrs by CLSI based broth microdilution method; assay type: functional
[14] = test system: Staphylococcus epidermidis; test: Antibacterial activity against methicillin-resistant Staphylococcus epidermidis 35984 assessed as bacterial growth inhibition incubated for 16 hrs by CLSI based broth microdilution method; assay type: functional; summary of the method: as §1
Staphylococcus aureus [15] = test: Antibacterial activity against methicillin-resistant Staphylococcus aureus clinical isolate 2 assessed as bacterial growth inhibition incubated for 16 hrs by CLSI based broth microdilution method; assay type: functional
[16] = Metal chelating activity assessed as formation of phenazine-iron complex measured for 1 to 60 mins by UV-vis spectroscopy; settings: time 1-60 min
Summary of the method: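 Compound from a 10 mM DMSO stock diluted in DMSO in a cuvette, alone or with ammonium iron(II) sulfate hexahydrate (10 mM aqueous stock). Spectra of the compound-only cuvette and the iron-containing cuvette are compared by UV-vis spectrometry to judge phenazine–iron(II) complex formation.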

Staphylococcus aureus [17] = test: Antibacterial activity against Staphylococcus aureus clinical isolate 129 assessed as bacterial growth inhibition incubated for 16 hrs by CLSI based broth microdilution method; assay type: functional

SMILES	MIC (Staphylococcus aureus [1]) [µM]	MIC (Staphylococcus aureus [2]) [µM]	MIC (Staphylococcus aureus [3]) [µM]	MIC (Staphylococcus aureus [4]) [µM]	diameter of the inhibition zone (DIZ) (Staphylococcus aureus [5]) [cm2]	MIC (Enterococcus faecalis) [µM]	MIC (Enterococcus) [µM]	CC50 at 48 h [6] [µM]	MIC [7] [µM]	MIC (Staphylococcus aureus [8]) [µM]	MIC [9] [µM]	MIC (Streptococcus pneumoniae) [µM]	hemolysis at 200 µM [10] [%]	MIC (Staphylococcus aureus [11]) [µM]	logP at 1 h [12]	MIC (Staphylococcus aureus [13]) [µM]	MIC [14] [µM]	MIC (Staphylococcus aureus [15]) [µM]	Activity [16]	MIC (Staphylococcus aureus [17]) [µM]
Cc1cccc2nc3c(OS(=O)(=O)Cc4ccc([N+](=O)[O-])cc4)c(Br)c(Cl)c(Br)c3nc12	0.1 (≈ 0.0602 µg/mL)	0.59 (≈ 0.355 µg/mL)	0.39 (≈ 0.235 µg/mL)	0.59 (≈ 0.355 µg/mL)	0.87	4.69 (≈ 2.82 µg/mL)	0.15 (≈ 0.0902 µg/mL)	34.1	0.59 (≈ 0.355 µg/mL)	0.1 (≈ 0.0602 µg/mL)	2.35 (≈ 1.41 µg/mL)	0.15 (≈ 0.0902 µg/mL)	< 1	0.3 (≈ 0.18 µg/mL)	3.11	0.3 (≈ 0.18 µg/mL)	0.15 (≈ 0.0902 µg/mL)	0.3 (≈ 0.18 µg/mL)	Active	–
O=[N+]([O-])c1ccc(CS(=O)(=O)Oc2c(Br)cc(Br)c3nc4c(C(F)(F)F)cc(C(F)(F)F)cc4nc23)cc1	1.56 (≈ 1.08 µg/mL)	–	–	–	2.57	0.78 (≈ 0.538 µg/mL)	1.56 (≈ 1.08 µg/mL)	2.9	0.15 (≈ 0.103 µg/mL)	1.56 (≈ 1.08 µg/mL)	–	0.2 (≈ 0.138 µg/mL)	10.4	4.69 (≈ 3.23 µg/mL)	–	–	0.78 (≈ 0.538 µg/mL)	–	inactive	–
CN(C)[C@@H]1C(O)=C(C(N)=O)C(=O)[C@@]2(O)C(O)=C3C(=O)c4c(O)cccc4[C@@](C)(O)[C@H]3C[C@@H]12 [TETRACYCLINE]	–	0.1 (≈ 0.0444 µg/mL)	0.15 (≈ 0.0667 µg/mL)	0.15 (≈ 0.0667 µg/mL)	–	–	–	–	–	–	25 (≈ 11.1 µg/mL)	–	–	–	–	0.1 (≈ 0.0444 µg/mL)	–	0.1 (≈ 0.0444 µg/mL)	–	0.1 (≈ 0.0444 µg/mL)
Oc1c(Br)cc(Br)c2nc3c(C(F)(F)F)cc(C(F)(F)F)cc3nc12	0.1 (≈ 0.049 µg/mL)	–	–	–	4.58	0.1 (≈ 0.049 µg/mL)	0.2 (≈ 0.098 µg/mL)	–	0.1 (≈ 0.049 µg/mL)	0.15 (≈ 0.0735 µg/mL)	–	0.1 (≈ 0.049 µg/mL)	16.7	0.15 (≈ 0.0735 µg/mL)	–	–	0.05 (≈ 0.0245 µg/mL)	–	Active	–
Cc1cccc2nc3c(OS(=O)(=O)Cc4ccccc4)c(Br)c(Cl)c(Br)c3nc12	> 100	> 100	> 100	> 100	0	> 100	> 100	49.6	> 100	> 100	> 100	> 100	–	> 100	–	–	> 100	–	inactive	> 100
O=[N+]([O-])c1ccc(CS(=O)(=O)Oc2c(Br)cc(Br)c3nc4cc(Cl)ccc4nc23)cc1	0.1 (≈ 0.0588 µg/mL)	–	–	–	0.66	4.69 (≈ 2.76 µg/mL)	0.59 (≈ 0.347 µg/mL)	6.4	0.15 (≈ 0.0881 µg/mL)	0.1 (≈ 0.0588 µg/mL)	–	0.15 (≈ 0.0881 µg/mL)	< 1	0.15 (≈ 0.0881 µg/mL)	–	–	0.39 (≈ 0.229 µg/mL)	–	inactive	–
O=S(=O)(Cc1ccccc1)Oc1c(Br)cc(Br)c2nc3c(C(F)(F)F)cc(C(F)(F)F)cc3nc12	> 100	–	–	–	1.07	0.39 (≈ 0.251 µg/mL)	0.78 (≈ 0.502 µg/mL)	3.6	0.15 (≈ 0.0966 µg/mL)	> 100	–	0.2 (≈ 0.129 µg/mL)	–	18.8 (≈ 12.1 µg/mL)	–	–	1.56 (≈ 1 µg/mL)	–	inactive	–
CC[C@H]1OC(=O)[C@H](C)[C@@H](O[C@H]2C[C@@](C)(OC)[C@@H](O)[C@H](C)O2)[C@H](C)[C@@H](O[C@@H]2O[C@H](C)C[C@H](N(C)C)[C@H]2O)[C@](C)(O)C[C@@H](C)C(=O)[C@H](C)[C@@H](O)[C@]1(C)O [ERYTHROMYCIN]	–	37.5 (≈ 27.5 µg/mL)	> 100	> 100	–	–	–	–	–	–	> 100	–	–	–	–	100 (≈ 73.4 µg/mL)	–	18.8 (≈ 13.8 µg/mL)	–	> 100
